Measured values as given in ChEMBL document CHEMBL4138310 (J Med Chem, 2018).

Experiments:
[1] = Ratio of EC50 for inhibition of protease L10F/V32I/M46I/I47V/Q58E/I84V mutant in HIV1 A17 infected in human MT4 cells to EC50 for wild-type HIV-1 pNL4-3 infected in human MT4 cells; type: functional, Human immunodeficiency virus 1
Method in brief: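 Ratio of EC50 values from MT-4 cytopathic-effect MTT assays (5 days, 37 °C, triplicate, median-effect fit). Numerator is LPV-resistant strain A1711, denominator is wild-type HIV-1 pNL4-3.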

[2] = test system: Human immunodeficiency virus 1; experiment: Antiviral activity against wild-type HIV1 pNL4-3 infected in CMVdeltaR8.91 transfected 293T cells after 48 hrs by lentiviral vector-based luciferase reporter gene assay; type: functional, organism-based; details: Human immunodeficiency virus 1, pNL4-3, HEK-293T
Method in brief: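 pNL4-3-based luciferase reporter lentiviral vector made by transfecting 293T cells with pCMV-ΔR8.91 (wild-type or V32I/L33F/I54M/V82I or V32I/L33F/I54M/I84V protease) plus luciferase transfer and envelope plasmids, with or without inhibitor. After 48 h, fresh 293T cells infected with vector. IC50 for suppression of luciferase transduction taken from dose-response curve.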

[3] = Ratio of EC50 for DRV-resistant protease V32I/L33F/I54M/I84V mutant in HIV1 transfected in 293T cells to EC50 for wild-type HIV-1 pNL4-3 infected in CMVdeltaR8.91 transfected 293T cells; type: functional, Human immunodeficiency virus 1
[4] = test system: Human immunodeficiency virus 1; experiment: Antiviral activity against wild-type HIV1 pNL4-3 infected in human MT4 cells assessed as inhibition of virus-induced cytopathic effect after 5 days in absence of human serum by MTT assay; type: functional, organism-based; details: Human immunodeficiency virus 1, pNL4-3, MT4, 120 h
Method in brief: (§1)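 MT-4 cells inoculated with HIV-1 pNL4-3, then given an equal volume of compound at several concentrations in 1% DMSO solution with 10% FBS. Incubated 5 days at 37 °C in CO2, in triplicate. MTT read by optical density, percent reduction of cytopathic effect calculated, and EC50 fitted to the median-effect equation. Values averaged over n = 3; the 50% human serum condition was run alongside.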

[5] = test system: Human immunodeficiency virus 1; experiment: Antiviral activity against wild-type HIV1 pNL4-3 infected in human MT4 cells assessed as inhibition of virus-induced cytopathic effect after 5 days in presence of 50 % of human serum by MTT assay; type: functional, organism-based; details: Human immunodeficiency virus 1, pNL4-3, MT4, 120 h; method in brief: as §1
[6] = biological target: Protease (Human immunodeficiency virus 1) (UniProt Q9YQ12); experiment: Inhibition of recombinant HIV1 protease at 1 nM using H-Lys-Ala-Arg-Val-Tyr-Phe(p-NO2)-Glu-Ala-Nle-NH2 as substrate preincubated for 5 mins followed by substrate addition measured after 3 hrs by fluorescence-based assay
Method in brief: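 Recombinant HIV-1 protease (40 ng/mL stock in pH 5.0 acetate/EDTA/NaCl/2-mercaptoethanol/NP-40/glycerol) mixed with inhibitor (10 nM solution in DMSO) in 200 mM MES-NaOH pH 5.5 with 2 mM DTT, 2 mM EDTA and 1 M NaCl. Preincubated 5 min at 37 °C, then 1.0 mM substrate solution added and incubated 3 h at 37 °C. Stopped with 1 N HCl. The Lys-Ala-Arg-Val-Tyr-OH product was quantified by RP-HPLC with fluorescence (Ex 275, Em 305 nm). Single determination.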

[7] = test system: Human immunodeficiency virus 1; experiment: Ratio of EC50 for wild-type HIV1 pNL4-3 infected in human MT4 in presence of 50% of human serum to EC50 for wild-type HIV-1 pNL4-3 infected in human MT4 in absence of human serum; type: functional
Method in brief: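 Serum binding effect calculated as the pNL4-3 EC50 in 50% human serum divided by the EC50 in 0% serum, using MT-4 cytopathic-effect MTT assays run for 5 days at 37 °C.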

[8] = Ratio of EC50 for DRV-resistant protease V32I/L33F/I54M/V82I mutant in HIV1 transfected in 293T cells to EC50 for wild-type HIV-1 pNL4-3 infected in CMVdeltaR8.91 transfected 293T cells; type: functional, Human immunodeficiency virus 1
Method in brief: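 Ratio of IC50 values from the 293T luciferase reporter lentiviral vector assay. Numerator is vector carrying DRV-resistant protease (V32I/L33F/I54M/I84V or V32I/L33F/I54M/V82I), denominator is wild-type pNL4-3-based vector.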

[9] = Cytotoxicity against human MT4 cells after 5 days by MTT assay; type: cell-based; details: read-out: TD50
Method in brief: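 Uninfected MT-4 cells given compound at several concentrations in 1% DMSO solution with 10% FBS. Incubated 5 days at 37 °C in CO2, in triplicate. Viability read by MTT optical density, with TD50 taken as the cytotoxic measure.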

COc1cccc2cc(C(=O)N[C@H](C(=O)N[C@@H](Cc3ccccc3)[C@H](O)C(=O)N3CSC(C)(C)[C@H]3C(=O)NCc3c(C)cccc3C)[C@H]3CCOC3)oc12
Ratio EC50 [1]: >8 | EC50 [2]: 1.71 nM | Ratio EC50 [3]: 0.7 | EC50 [4]: < 3 nM | EC50 [5]: 80 nM | inhibition [6]: 97% | Ratio EC50 [7]: >27 | Ratio EC50 [8]: 0.2 | CC50 at 120 h [9]: 11000 nM
